Measurements: ChEMBL document CHEMBL1629572 (Antimicrob Agents Chemother, 2009)

What was measured:
Neuraminidase [1] = biological target: T1, Neuraminidase (Influenza A virus, UniProt B4URF0); assay: Inhibition of Influenza A virus (A/duck/Hokkaido/84/2002(H5N3)) neuraminidase after 30 mins by fluorescence analysis
[2] = Inhibition of Influenza B virus (B/Yamagata/1/2005(Yamagata)) neuraminidase after 30 mins by fluorescence analysis
Procedure, shortened: (§1)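 Virus NA source was mixed with compound in 32.5 mM MES-NaOH pH 6.5 with 4 mM CaCl2 and preincubated 10 min at room temperature. Reaction ran 30 min at room temperature with 100 μM (final) 4-MU-NANA. Fluorescence was read at ex 360/em 460 nm, in triplicate. IC50 came from linear regression of residual activity against log concentration, using concentrations giving 10–90% residual activity.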

[3] = Inhibition of Influenza B virus (B/Yamagata/15/2002(Victoria)) neuraminidase after 30 mins by fluorescence analysis; procedure, shortened: as §1
[4] = Inhibition of Influenza B virus (B/Shiga/31/2002(Yamagata)) neuraminidase after 30 mins by fluorescence analysis; procedure, shortened: as §1
[5] = Inhibition of Influenza B virus (B/Ohio/01/2005(Victoria)) neuraminidase after 30 mins by fluorescence analysis; procedure, shortened: as §1
Neuraminidase [6] = biological target: T1, Neuraminidase; assay: Inhibition of Influenza A virus (A/Yamagata/2/2002(H3N2)) neuraminidase after 30 mins by fluorescence analysis
[7] = Inhibition of Influenza B virus (B/Saitama/01/2005(Yamagata)) neuraminidase after 30 mins by fluorescence analysis; procedure, shortened: as §1
Neuraminidase [8] = biological target: T1, Neuraminidase; assay: Inhibition of Influenza A virus (A/Yamagata/32/1989(H1N1)) neuraminidase after 30 mins by fluorescence analysis
Neuraminidase [9] = biological target: T1, Neuraminidase; assay: Inhibition of Influenza A virus (A/Puerto Rico/8/1934(H1N1)) neuraminidase after 30 mins by fluorescence analysis
Neuraminidase [10] = biological target: T1, Neuraminidase; assay: Inhibition of Influenza A virus (A/New York/55/2004(H3N2)) neuraminidase after 30 mins by fluorescence analysis
[11] = Inhibition of Influenza B virus (B/Aichi/3/2006(Victoria)) neuraminidase after 30 mins by fluorescence analysis; procedure, shortened: as §1
Neuraminidase [12] = biological target: T1, Neuraminidase; assay: Inhibition of Influenza A virus (A/Yamagata/1/2002(H3N2)) neuraminidase after 30 mins by fluorescence analysis
[13] = Inhibition of Influenza B virus (B/Akita/9/2003(Victoria)) neuraminidase after 30 mins by fluorescence analysis; procedure, shortened: as §1
Neuraminidase [14] = biological target: T1, Neuraminidase; assay: Inhibition of Influenza A virus (A/duck/Ukraine/1/1963(H3N8)) neuraminidase after 30 mins by fluorescence analysis
[15] = Inhibition of Influenza B virus (B/Sapporo/29/2005(Yamagata)) neuraminidase after 30 mins by fluorescence analysis; procedure, shortened: as §1
Neuraminidase [16] = biological target: T1, Neuraminidase; assay: Inhibition of Influenza A virus (A/R(duck/Mongolia/54/01-duck/Mongolia/47/01)([…])) neuraminidase after 30 mins by fluorescence analysis
[17] = Inhibition of Influenza B virus (B/Yamagata/398/2003(Victoria)) neuraminidase after 30 mins by fluorescence analysis; procedure, shortened: as §1
[18] = Inhibition of Influenza B virus (B/Aichi/186/2005(Yamagata)) neuraminidase after 30 mins by fluorescence analysis; procedure, shortened: as §1
Neuraminidase [19] = biological target: T1, Neuraminidase; assay: Inhibition of Influenza A virus (A/Wellington/1/2004(H3N2)) neuraminidase after 30 mins by fluorescence analysis
[20] = Inhibition of Influenza B virus (B/Malaysia/2506/2004(Victoria)) neuraminidase after 30 mins by fluorescence analysis; procedure, shortened: as §1
Neuraminidase [21] = biological target: T1, Neuraminidase; assay: Inhibition of Influenza A virus (A/Saitama/07/2006(H3N2)) neuraminidase after 30 mins by fluorescence analysis
[22] = Inhibition of Influenza B virus (B/Brisbane/32/2002(Victoria) neuraminidase after 30 mins by fluorescence analysis; procedure, shortened: as §1
Neuraminidase [23] = biological target: T1, Neuraminidase; assay: Inhibition of Influenza A virus (A/Osaka/56/2004(H3N2)) neuraminidase after 30 mins by fluorescence analysis
Neuraminidase [24] = biological target: T1, Neuraminidase; assay: Inhibition of Influenza A virus (A/Okinawa/42/2004(H1N1)) neuraminidase after 30 mins by fluorescence analysis
Neuraminidase [25] = biological target: T1, Neuraminidase; assay: Inhibition of Influenza A virus (A/Yamagata/3/2002(H1N1)) neuraminidase after 30 mins by fluorescence analysis
Neuraminidase [26] = biological target: T1, Neuraminidase; assay: Inhibition of Influenza A virus (A/Shiga/1/2002(H1N1)) neuraminidase after 30 mins by fluorescence analysis
[27] = Inhibition of Influenza B virus (B/Saitama/01/2006(Victoria)) neuraminidase after 30 mins by fluorescence analysis; procedure, shortened: as §1
[28] = Inhibition of Influenza B virus (B/Tokushima/1/2003(Victoria)) neuraminidase after 30 mins by fluorescence analysis; procedure, shortened: as §1
Neuraminidase [29] = biological target: T1, Neuraminidase; assay: Inhibition of Influenza A virus (A/Kitakyushu/159/1993(H3N2)) neuraminidase after 30 mins by fluorescence analysis
Neuraminidase [30] = biological target: T1, Neuraminidase; assay: Inhibition of Influenza A virus (A/Yamagata/83/2006(H1N1)) neuraminidase after 30 mins by fluorescence analysis
[31] = Inhibition of Influenza B virus (B/Shizuoka/58/2004(Yamagata)) neuraminidase after 30 mins by fluorescence analysis; procedure, shortened: as §1
Neuraminidase [32] = biological target: T1, Neuraminidase; assay: Inhibition of Influenza A virus (A/turkey/Ontario/6,118/1968(H8N4)) neuraminidase after 30 mins by fluorescence analysis
Neuraminidase [33] = biological target: T1, Neuraminidase; assay: Inhibition of Influenza A virus (A/duck/England/1/1956(H11N6)) neuraminidase after 30 mins by fluorescence analysis
Neuraminidase [34] = biological target: T1, Neuraminidase; assay: Inhibition of Influenza A virus (A/Wisconsin/67/2005(H3N2)) neuraminidase after 30 mins by fluorescence analysis
[35] = Inhibition of Influenza B virus (B/Yamagata/145/2003(Victoria)) neuraminidase after 30 mins by fluorescence analysis; procedure, shortened: as §1
Neuraminidase [36] = biological target: T1, Neuraminidase; assay: Inhibition of Influenza A virus (A/Wyoming/03/2003(H3N2)) neuraminidase after 30 mins by fluorescence analysis
Influenza A virus [37] = assay: Antiviral activity against Influenza A virus (A/Puerto Rico/8/1934(H1N1)) infected in mouse infection model at 0.3 umol/kg, itn administered 4 hrs pre-infection and at 4 hrs and 17 hrs post-infection up to 20 days; format: functional, organism-based
Procedure, shortened: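 BALB/c females, 5–6 weeks old, were anaesthetised and infected intranasally with 1,500 PFU/mouse A/PR/8/34 in PBS with 0.42% BSA. Three intranasal doses of 0.3 μmol/kg in saline (50 μl) were given at 4 h pre-infection and at 4 h and 17 h post-infection. Survival was read daily for 20 days, 10–12 mice per group.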

Neuraminidase [38] = biological target: T1, Neuraminidase; assay: Inhibition of Influenza A virus (A/duck/Memphis/546/1974(H11N9)) neuraminidase after 30 mins by fluorescence analysis
[39] = Inhibition of Influenza B virus (B/Mie/1/1993(Yamagata)) neuraminidase after 30 mins by fluorescence analysis; procedure, shortened: as §1
[40] = Inhibition of Influenza B virus (B/Yamagata/85/2004(Yamagata)) neuraminidase after 30 mins by fluorescence analysis; procedure, shortened: as §1
[41] = Inhibition of Influenza B virus (B/Shanghai/361/2002(Yamagata)) neuraminidase after 30 mins by fluorescence analysis; procedure, shortened: as §1
Influenza A virus [42] = assay: Antiviral activity against Influenza A virus (A/Puerto Rico/8/1934(H1N1)) infected in mouse infection model at 95 ug/kg, itn administered 4 hrs pre-infection and at 4 hrs and 17 hrs post-infection up to 20 days; format: functional, organism-based

T1 sequence (B4URF0 whole entry): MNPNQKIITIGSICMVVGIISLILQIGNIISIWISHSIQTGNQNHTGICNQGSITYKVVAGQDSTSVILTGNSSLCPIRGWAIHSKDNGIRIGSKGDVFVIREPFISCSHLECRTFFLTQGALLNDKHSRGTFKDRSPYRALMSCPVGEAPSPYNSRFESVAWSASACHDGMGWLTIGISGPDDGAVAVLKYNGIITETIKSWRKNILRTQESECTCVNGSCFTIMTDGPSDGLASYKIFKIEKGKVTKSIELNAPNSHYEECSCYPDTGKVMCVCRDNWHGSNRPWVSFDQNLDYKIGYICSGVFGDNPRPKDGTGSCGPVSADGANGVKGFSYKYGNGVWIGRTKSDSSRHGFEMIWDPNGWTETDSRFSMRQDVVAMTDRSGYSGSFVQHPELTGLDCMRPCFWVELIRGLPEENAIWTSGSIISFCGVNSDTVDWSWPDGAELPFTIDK

`CCCCCCCC(=O)OC[C@@H](O)[C@@H](OC)[C@@H]1OC(C(=O)O)=C[C@H](NC(=N)N)[C@H]1NC(C)=O` [LANINAMIVIR OCTANOATE] showed an IC50 (Neuraminidase [1]) of 456 nM, an IC50 [2] of 3630 nM and an IC50 [3] of 6980 nM. The IC50 [4] was 10500 nM, the IC50 [5] was 12800 nM and the IC50 (Neuraminidase [6]) was 46.6 nM. The IC50 [7] was 3610 nM, the IC50 (Neuraminidase [8]) was 882 nM and the IC50 (Neuraminidase [9]) was 931 nM. For the same molecule, the IC50 (Neuraminidase [10]) was 136 nM, the IC50 [11] was 13800 nM and the IC50 (Neuraminidase [12]) was 56.6 nM. It also gave an IC50 [13] of 13800 nM, an IC50 (Neuraminidase [14]) of 1050 nM and an IC50 [15] of 3600 nM. It also gave an IC50 (Neuraminidase [16]) of 276 nM, an IC50 [17] of 12400 nM and an IC50 [18] of 3550 nM. It also gave an IC50 (Neuraminidase [19]) of 157 nM, an IC50 [20] of 11100 nM and an IC50 (Neuraminidase [21]) of 63.3 nM. For the same molecule, the IC50 [22] was 9890 nM, the IC50 (Neuraminidase [23]) was 129 nM and the IC50 (Neuraminidase [24]) was 631 nM. For the same molecule, the IC50 (Neuraminidase [25]) was 709 nM, the IC50 (Neuraminidase [26]) was 733 nM and the IC50 [27] was 45500 nM. For the same molecule, the IC50 [28] was 13800 nM, the IC50 (Neuraminidase [29]) was 221 nM and the IC50 (Neuraminidase [30]) was 733 nM. The IC50 [31] was 7530 nM, the IC50 (Neuraminidase [32]) was 420 nM and the IC50 (Neuraminidase [33]) was 262 nM. The IC50 (Neuraminidase [34]) was 187 nM, the IC50 [35] was 15900 nM and the IC50 (Neuraminidase [36]) was 114 nM. The Activity (Influenza A virus [37]) was “Non-toxic”, the IC50 (Neuraminidase [38]) was 356 nM and the IC50 [39] was 6850 nM. For the same molecule, the IC50 [40] was 7190 nM, the IC50 [41] was 6660 nM and the Activity (Influenza A virus [42]) was “Non-toxic”.
